In test [1] the target is Sodium-dependent serotonin transporter (Rattus norvegicus) (UniProt P31652). Briefly: Inhibition of [3H]citalopram binding at rat serotonin transporter; 10 uM. An outline of the steps: (§1)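 Contract-lab radioligand displacement, percent inhibition at 10 μM test compound; 5HTT used [³H]citalopram at 0.7 nM final, NET used [³H]desmethylimipramine at 3.0 nM final.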
In test [2] the target is Norepinephrine transporter (Rattus norvegicus) (UniProt Q9WTR4). Description: Inhibition of [3H]desmethylimipramine binding at rat norepinephrine transporter; 10 uM. In a few lines:
as §1

The target in test [3] is T1, Sodium-dependent dopamine transporter (Rattus norvegicus, UniProt P23977). Briefly: Inhibition of [3H]dopamine uptake in rat caudate putamen. It is filed as functional, tissue-based.
T1 sequence (P23977 whole entry): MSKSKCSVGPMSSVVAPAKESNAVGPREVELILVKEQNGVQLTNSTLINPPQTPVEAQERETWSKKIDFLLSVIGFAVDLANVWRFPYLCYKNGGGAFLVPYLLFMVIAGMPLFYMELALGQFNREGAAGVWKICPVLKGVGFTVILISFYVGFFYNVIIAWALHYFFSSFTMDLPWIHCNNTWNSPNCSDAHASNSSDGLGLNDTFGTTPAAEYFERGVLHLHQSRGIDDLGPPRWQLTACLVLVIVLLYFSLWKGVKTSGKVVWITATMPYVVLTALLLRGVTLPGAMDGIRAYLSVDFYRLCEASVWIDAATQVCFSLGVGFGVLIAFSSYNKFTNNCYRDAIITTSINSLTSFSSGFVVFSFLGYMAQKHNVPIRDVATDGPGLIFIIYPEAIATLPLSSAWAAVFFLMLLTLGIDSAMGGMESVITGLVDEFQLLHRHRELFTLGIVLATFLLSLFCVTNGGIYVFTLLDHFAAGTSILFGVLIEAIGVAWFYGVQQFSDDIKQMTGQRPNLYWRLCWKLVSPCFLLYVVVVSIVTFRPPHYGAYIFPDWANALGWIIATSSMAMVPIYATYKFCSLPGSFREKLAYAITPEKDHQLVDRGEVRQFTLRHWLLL
The target of test [4] is T2, Muscarinic acetylcholine receptor M1 (Rattus norvegicus, UniProt P08482).
T2 sequence (P08482 whole entry): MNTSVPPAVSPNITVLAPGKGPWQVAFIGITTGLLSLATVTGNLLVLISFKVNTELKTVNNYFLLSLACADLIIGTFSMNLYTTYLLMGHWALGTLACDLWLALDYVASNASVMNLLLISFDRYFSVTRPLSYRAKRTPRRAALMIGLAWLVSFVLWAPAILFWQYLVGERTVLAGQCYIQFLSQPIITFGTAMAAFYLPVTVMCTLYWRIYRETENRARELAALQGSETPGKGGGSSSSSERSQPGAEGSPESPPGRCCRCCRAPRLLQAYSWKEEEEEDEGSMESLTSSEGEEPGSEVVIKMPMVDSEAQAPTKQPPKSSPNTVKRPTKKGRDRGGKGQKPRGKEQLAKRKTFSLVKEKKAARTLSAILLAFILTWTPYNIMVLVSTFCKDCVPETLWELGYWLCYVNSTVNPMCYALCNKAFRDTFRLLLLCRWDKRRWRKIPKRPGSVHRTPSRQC
Briefly: Affinity for rat M1 acetylcholine receptor using [3H]pirenzepine displacement.

Test [5] has as its target T1, Sodium-dependent dopamine transporter. Briefly: Affinity for rat dopamine transporter using [3H]WIN-35428 displacement. In a few lines: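 Rat caudate putamen (male Sprague–Dawley, 200–250 g) homogenised in ice-cold modified Krebs-HEPES, pH 7.4, washed and used fresh (0.5% w/v). Filtration, scintillation counting. Ki from nonlinear least-squares fitting of three independent experiments, F test model selection.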

The target of test [6] is T3, Muscarinic acetylcholine receptor M2 (Rattus norvegicus, UniProt P10980).
T3 sequence (P10980 whole entry): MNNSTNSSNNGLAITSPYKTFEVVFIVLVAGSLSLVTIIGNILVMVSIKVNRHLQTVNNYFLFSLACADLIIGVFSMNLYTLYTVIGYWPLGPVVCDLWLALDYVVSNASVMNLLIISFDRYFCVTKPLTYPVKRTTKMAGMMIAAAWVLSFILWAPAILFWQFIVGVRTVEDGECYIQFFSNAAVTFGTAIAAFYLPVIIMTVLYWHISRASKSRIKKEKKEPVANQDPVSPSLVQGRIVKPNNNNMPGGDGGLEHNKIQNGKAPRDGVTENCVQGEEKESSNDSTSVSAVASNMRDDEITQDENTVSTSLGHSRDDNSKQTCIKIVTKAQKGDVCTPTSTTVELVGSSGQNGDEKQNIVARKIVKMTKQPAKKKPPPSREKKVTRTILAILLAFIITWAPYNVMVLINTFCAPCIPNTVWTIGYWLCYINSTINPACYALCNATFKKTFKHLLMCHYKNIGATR
Description: Affinity for rat M2 acetylcholine receptor using [3H]-AF DX 384 displacement.

Sodium-dependent serotonin transporter (Rattus norvegicus), sequence (P31652 whole entry): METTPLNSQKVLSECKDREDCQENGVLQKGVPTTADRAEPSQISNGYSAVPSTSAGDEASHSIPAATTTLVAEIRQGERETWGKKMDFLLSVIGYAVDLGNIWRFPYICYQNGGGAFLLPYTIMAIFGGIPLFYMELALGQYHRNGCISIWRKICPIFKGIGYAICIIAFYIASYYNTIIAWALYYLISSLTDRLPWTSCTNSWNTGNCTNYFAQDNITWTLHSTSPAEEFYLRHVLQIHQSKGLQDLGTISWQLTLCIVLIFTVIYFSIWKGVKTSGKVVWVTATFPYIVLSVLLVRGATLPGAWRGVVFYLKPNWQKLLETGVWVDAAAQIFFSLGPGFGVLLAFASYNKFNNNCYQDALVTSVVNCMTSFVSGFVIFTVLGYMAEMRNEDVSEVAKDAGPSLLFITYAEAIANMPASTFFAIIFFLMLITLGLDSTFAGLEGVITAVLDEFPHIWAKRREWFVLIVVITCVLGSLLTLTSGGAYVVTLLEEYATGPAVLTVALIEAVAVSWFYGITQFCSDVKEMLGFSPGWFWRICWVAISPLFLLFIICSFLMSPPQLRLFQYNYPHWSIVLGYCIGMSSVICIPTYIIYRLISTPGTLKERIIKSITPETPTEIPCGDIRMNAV
Norepinephrine transporter (Rattus norvegicus), sequence (Q9WTR4 as listed by the source): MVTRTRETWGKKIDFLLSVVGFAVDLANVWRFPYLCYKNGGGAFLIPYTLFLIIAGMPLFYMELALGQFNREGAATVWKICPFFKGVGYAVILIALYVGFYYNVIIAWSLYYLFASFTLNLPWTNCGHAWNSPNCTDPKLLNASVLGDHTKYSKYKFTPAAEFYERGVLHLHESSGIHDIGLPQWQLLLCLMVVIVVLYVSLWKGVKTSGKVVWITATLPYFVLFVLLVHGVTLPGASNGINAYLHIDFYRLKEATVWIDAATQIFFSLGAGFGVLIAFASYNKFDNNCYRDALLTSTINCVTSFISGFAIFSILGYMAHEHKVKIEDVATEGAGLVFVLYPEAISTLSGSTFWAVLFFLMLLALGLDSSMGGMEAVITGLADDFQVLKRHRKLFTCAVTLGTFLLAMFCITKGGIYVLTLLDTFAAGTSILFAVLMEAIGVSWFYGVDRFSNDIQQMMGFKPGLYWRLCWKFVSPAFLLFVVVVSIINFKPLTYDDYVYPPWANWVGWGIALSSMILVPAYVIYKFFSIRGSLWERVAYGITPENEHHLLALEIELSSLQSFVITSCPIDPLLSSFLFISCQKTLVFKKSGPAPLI

As for `CN1[C@@H]2CC[C@H]1C[C@@H](OC(c1ccc(Cl)cc1)c1ccc(Cl)cc1)C2`, the inhibition – broadly, the percentage by which the read-out fell short of the control – in test [1] was 54%; in test [2] it was > 43%.

With `CN1C2CCC1CC(OC(c1ccccc1)c1ccc(Cl)cc1)C2` (stereo in doubt; 10) [listing 1 of 2 here], the inhibition turned out to be 37.2% in test [1] and 27.9% in test [2].

Take `CN1[C@@H]2CC[C@H]1C[C@@H](OC(c1ccccc1)c1ccc(Br)cc1)C2` (stereo partly drawn): the inhibition in test [1] amounted to 39%; in test [2] it was 37%. Half-maximal inhibition in test [3] (IC50) was put at 29 nM.

For the compound `CCc1ccc(C(O[C@H]2C[C@H]3CC[C@@H](C2)N3C)c2ccccc2)cc1` (stereo partly drawn), the inhibition in test [1] was 42.7%; in test [2], 32.7%. For the same compound, inhibition in test [3] was half-maximal at 984 nM (IC50).

`Cc1ccc(C(O[C@H]2C[C@H]3CC[C@@H](C2)N3C)c2ccccc2)cc1` (stereo partly drawn): the inhibition in test [1] turned out to be 35.4%; in test [2] it was 31.8%. Moreover, 512 nM corresponded to half-maximal inhibition in test [3] (IC50).

As for `CN1[C@@H]2CC[C@H]1C[C@@H](OC(c1ccccc1)c1ccc(C(C)(C)C)cc1)C2` (stereo partly drawn), the results for the inhibition in test [1] and in test [2] were 24.7% and 37.6%, respectively. Also, inhibition in test [3] was half-maximal at 4460 nM (IC50).

Turning to `CN1C2CCC1CC(OC(c1ccccc1)c1ccc(Cl)cc1)C2` (stereo in doubt; 7a) [listing 1 of 2 here], the inhibition constant Ki (as a rule, the dissociation constant of the complex between target and ligand, obtained from inhibition or displacement) stood at 3.6 nM in test [4], 30 nM in test [5] and 36.6 nM in test [6]. Besides, in test [3], the IC50 (in general, the concentration that gives 50% inhibition) is 115 nM.

Take `CN1[C@@H]2CC[C@H]1C[C@@H](OC(c1ccccc1)c1ccc([N+](=O)[O-])cc1)C2` (stereo partly drawn): the inhibition in test [1] was 54%; in test [2], 29%. This compound had a 50% inhibitory concentration (IC50) in test [3] of 219 nM.

With `CN1[C@@H]2CC[C@H]1C[C@@H](OC(c1ccc(Br)cc1)c1ccc(Br)cc1)C2`, the inhibition in test [1] was 41%; in test [2], 41.1%. In test [4], the Ki was determined as 70.8 nM. In test [3], the IC50 is 34 nM.

As to `CN1[C@@H]2CC[C@H]1C[C@@H](OC(c1ccccc1)c1ccc(Cl)c(Cl)c1)C2` (stereo partly drawn), the inhibition in test [1] stood at 66.2%; in test [2], 56.5%. This compound had a Ki in test [5] of 21.1 nM. In test [3], this compound yielded an IC50 of 47 nM.

With `CN1C2CCC1CC(OC(c1ccccc1)c1ccc(Cl)cc1)C2` (stereo in doubt; 7a) [listing 2 of 2 here], the values for the inhibition in test [1] and in test [2] were 34% and 32%, respectively.

Consider `COc1ccc(C(O[C@H]2C[C@H]3CC[C@@H](C2)N3C)c2ccc(OC)cc2)cc1`, for which the inhibition in test [1] was 31%; in test [2] it was 34%. For the same compound, the affinity in test [5] corresponds to a Ki of 2000 nM. In addition, the IC50 in test [3] worked out at 2880 nM.

For `Cc1ccc(C(O[C@H]2C[C@H]3CC[C@@H](C2)N3C)c2ccc(C)cc2)cc1`, the inhibition came to 35.5% in test [1] and 35.1% in test [2]. The compound further came in with a half-inhibitory concentration (IC50) in test [3] of 2540 nM.

Consider `CN1[C@@H]2CC[C@H]1C[C@@H](OC(c1ccccc1)c1ccc(F)cc1)C2` (stereo partly drawn), for which the inhibition in test [1] came to 35.2%; in test [2] it was 37.9%.

Consider `CN1[C@@H]2CC[C@H]1C[C@@H](OC(c1ccccc1)c1ccc(C#N)cc1)C2` (stereo partly drawn), for which the inhibition in test [1] is 40%; in test [2], 16%. Also, the concentration for half-maximal inhibition (IC50) in test [3] amounted to 222 nM.

As for `CN1[C@@H]2CC[C@H]1C[C@@H](OC(c1ccccc1)c1ccc(C(F)(F)F)cc1)C2` (stereo partly drawn), the inhibition in test [1] came out at 49.1%; in test [2], 34.6%. Further, the IC50 in test [3] worked out at 2150 nM.

For `CN1C2CCC1CC(OC(c1ccccc1)c1ccc(Cl)cc1)C2` (stereo in doubt; 10) [listing 2 of 2 here], the inhibitory constant (Ki) was determined as 4.1 nM in test [4] and 87.4 nM in test [6]. The compound further showed an IC50 in test [3] of 3520 nM.

As for `CN1C2CCC1CC(OC(c1ccc(F)cc1)c1ccc(F)cc1)C2` (stereo not drawn), the inhibition in test [1] was 62%; in test [2], 30%.

For the compound `CN1[C@@H]2CC[C@H]1C[C@@H](OC(c1ccc(F)cc1)c1ccc(Cl)c(Cl)c1)C2` (stereo partly drawn), the inhibition in test [1] was 80.3%; in test [2], > 57.8%. In test [3], the half-inhibitory concentration (IC50) was 24 nM.

Consider `COc1ccc(C(O[C@H]2C[C@H]3CC[C@@H](C2)N3C)c2ccccc2)cc1` (stereo partly drawn), for which the inhibition turned out to be 30.5% in test [1] and 30.9% in test [2]. The compound also registered a Ki in test [5] of 78.4 nM. Inhibition in test [3] was half-maximal at 468 nM (IC50).

With `CN1[C@@H]2CC[C@H]1C[C@@H](OC(c1ccccc1)c1ccc(O)cc1)C2` (stereo partly drawn), the inhibition in test [1] is 23.3%; in test [2], 27.3%. Further, in test [3], the IC50 turned out to be 677 nM.

The values above are taken from ChEMBL document CHEMBL1128449, “Novel 4'-substituted and 4',4"-disubstituted 3 alpha-(diphenylmethoxy)tropane analogs as potent and selective dopamine uptake inhibitors” (J Med Chem, 1995).
